Assay results reported in ChEMBL document CHEMBL2401669, “Discovery and structure-activity relationships of ent-Kaurene diterpenoids as potent and selective 11β-HSD1 inhibitors: potential impact in diabetes” (Eur J Med Chem, 2013).

Assays:
[1] = target: 11-beta-hydroxysteroid dehydrogenase 1 (Mus musculus, UniProt P50172); test: Inhibition of mouse 11beta-HSD1 expressed in HEK293 cell microsomes assessed as inhibition of [3H]cortisone conversion to [3H]cortisol by scintillation proximity assay; parameters: species or system Microsome
11-beta-hydroxysteroid dehydrogenase 1 (Mus musculus, UniProt P50172), sequence (P50172 whole entry): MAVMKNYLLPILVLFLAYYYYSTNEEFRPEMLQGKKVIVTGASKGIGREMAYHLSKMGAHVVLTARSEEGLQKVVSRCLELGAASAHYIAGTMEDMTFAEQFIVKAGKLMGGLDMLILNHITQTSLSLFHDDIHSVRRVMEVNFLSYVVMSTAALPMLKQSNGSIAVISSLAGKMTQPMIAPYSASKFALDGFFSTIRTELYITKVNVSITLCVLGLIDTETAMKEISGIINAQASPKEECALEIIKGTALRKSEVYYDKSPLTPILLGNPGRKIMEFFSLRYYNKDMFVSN
Summary of the method: (§1)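 Enzyme source: microsomal fraction from HEK-293 cells stably transfected with 11β-HSD1 (human or mouse), incubated with NADPH and [3H]cortisone. The [3H]cortisol product is captured by a monoclonal antibody on protein A-coated SPA beads. IC50 is averaged over at least two independent experiments, at least duplicate per concentration.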

Homo sapiens = organism: Homo sapiens; test: selectivity ratio of IC50 for human 11beta-HSD2 to IC50 for human 11beta-HSD1
Summary of the method: (§2)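 Ratio of 11β-HSD2 IC50 to 11β-HSD1 IC50 for the same species (mouse or human). Both IC50s come from microsome-based scintillation proximity assays, averaged over at least two independent experiments with at least duplicate wells per concentration. Only compounds exceeding 50% inhibition in the primary screen were evaluated.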

[2] = target: 11-beta-hydroxysteroid dehydrogenase 1 (Homo sapiens, UniProt P28845); test: Inhibition of human 11beta-HSD1 expressed in HEK293 cell microsomes assessed as inhibition of [3H]cortisone conversion to [3H]cortisol by scintillation proximity assay; parameters: species or system Microsome; summary of the method: as §1
11-beta-hydroxysteroid dehydrogenase 1 (Homo sapiens, UniProt P28845), sequence (P28845 whole entry): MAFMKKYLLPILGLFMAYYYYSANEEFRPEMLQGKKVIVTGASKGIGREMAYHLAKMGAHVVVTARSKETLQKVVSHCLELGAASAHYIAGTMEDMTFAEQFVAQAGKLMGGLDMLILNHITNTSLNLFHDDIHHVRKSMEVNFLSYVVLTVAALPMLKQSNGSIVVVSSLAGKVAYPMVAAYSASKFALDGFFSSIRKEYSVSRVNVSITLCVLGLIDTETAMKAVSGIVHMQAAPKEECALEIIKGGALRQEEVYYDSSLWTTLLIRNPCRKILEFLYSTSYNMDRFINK

[3] = target: T1, 11-beta-hydroxysteroid dehydrogenase type 2 (Homo sapiens, UniProt P80365); test: Inhibition of human 11beta-HSD2
T1 sequence (P80365 whole entry): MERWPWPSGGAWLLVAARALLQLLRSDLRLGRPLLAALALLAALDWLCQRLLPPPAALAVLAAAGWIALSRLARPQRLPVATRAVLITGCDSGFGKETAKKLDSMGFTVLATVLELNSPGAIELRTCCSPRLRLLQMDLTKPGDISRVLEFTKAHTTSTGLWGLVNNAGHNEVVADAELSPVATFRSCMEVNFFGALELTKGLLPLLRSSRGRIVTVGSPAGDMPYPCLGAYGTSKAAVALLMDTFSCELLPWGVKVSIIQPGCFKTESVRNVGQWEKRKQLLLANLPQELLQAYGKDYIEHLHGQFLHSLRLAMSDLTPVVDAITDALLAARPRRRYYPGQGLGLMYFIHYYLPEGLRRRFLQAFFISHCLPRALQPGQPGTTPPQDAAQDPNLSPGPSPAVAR

[4] = target: 11-beta-hydroxysteroid dehydrogenase 1 (Mus musculus) (UniProt P50172); test: Inhibition of mouse 11beta-HSD1 expressed in HEK293 cell microsomes assessed as inhibition of [3H]cortisone conversion to [3H]cortisol at 1 uM by scintillation proximity assay; details: Microsome
11-beta-hydroxysteroid dehydrogenase 1 (Mus musculus), sequence (P50172 whole entry, looked up): as the sequence (P50172 whole entry) above
Summary of the method: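 Primary single-concentration screen in the SPA. Mouse 11β-HSD1 HEK-293 stable-transfectant microsomes are incubated with NADPH and [3H]cortisone, and [3H]cortisol is captured by antibody-coupled protein A SPA beads. Inhibitory ratio is the average of two determinations, with deviation from the average of 10% of the average value.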

Mus musculus = organism: Mus musculus; test: Selectivity ratio of IC50 for mouse 11beta-HSD2 to IC50 for mouse 11beta-HSD1; summary of the method: as §2
[5] = target: T2, 11-beta-hydroxysteroid dehydrogenase type 2 (Mus musculus, UniProt P51661); test: Inhibition of mouse 11beta-HSD2
T2 sequence (P51661 whole entry): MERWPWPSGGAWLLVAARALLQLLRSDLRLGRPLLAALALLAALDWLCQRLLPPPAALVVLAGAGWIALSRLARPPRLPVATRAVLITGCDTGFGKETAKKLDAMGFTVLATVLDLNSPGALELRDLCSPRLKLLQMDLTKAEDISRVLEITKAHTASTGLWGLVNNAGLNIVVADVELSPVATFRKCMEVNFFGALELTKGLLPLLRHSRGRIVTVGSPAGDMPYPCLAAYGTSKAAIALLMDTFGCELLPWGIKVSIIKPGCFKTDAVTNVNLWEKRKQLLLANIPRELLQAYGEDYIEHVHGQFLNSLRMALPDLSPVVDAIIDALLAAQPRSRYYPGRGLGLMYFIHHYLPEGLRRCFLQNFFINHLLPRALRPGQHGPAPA
Summary of the method: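 Scintillation proximity assay using microsomes containing mouse 11β-HSD2. IC50 is averaged over at least two independent experiments, with at least two replicates per concentration.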

| IC50 [1] [µM] | IC50 [2] [µM] | inhibition [4] [%] | SMILES | other results |
| --- | --- | --- | --- | --- |
| > 1 | 0.407 | 18.2 | C=C1C[C@@]23CC[C@H]4[C@@](C)(CCC[C@@]4(C)NC(=O)NC45CC6CC(CC(C6)C4)C5)[C@@H]2CC[C@H]1C3 | Ratio IC50 (Homo sapiens): > 246; IC50 [3]: > 100 µM |
|  |  | 16.8 | C[C@@]12CCC[C@@](C)(C(=O)O)[C@H]1CC[C@@]13C[C@H](C[C@H](O)[C@@H]21)[C@]1(CO1)[C@H]3O |  |
| > 1 | 0.249 | 7.92 | C=C1[C@H]2C[C@H](O)[C@H]3[C@]4(C)CCC[C@@](C)(NC(=O)Nc5ccc(F)cc5)[C@H]4CC[C@]3(C2)[C@@H]1O | Ratio IC50 (Homo sapiens): > 402; IC50 [3]: > 100 µM |
|  |  | 55.5 | C=C1C[C@@]23CC[C@H]4[C@@](C)(CCC[C@@]4(C)N=C=O)[C@@H]2CC[C@H]1C3 |  |
|  |  | 25.3 | C=C1C(=O)[C@@]23CC[C@H]4[C@@](C)(CCC[C@@]4(C)C(=O)O)[C@@H]2[C@@H](O)C[C@H]1C3 |  |
|  |  | 16.8 | C=C1[C@H]2C[C@H](O)[C@H]3[C@]4(C)CCC[C@@](C)(N=C=O)[C@H]4CC[C@]3(C2)[C@@H]1O |  |
| > 1 | 0.165 | 16.3 | C=C1[C@H]2C[C@H](O)[C@H]3[C@]4(C)CCC[C@@](C)(NC(=O)NC5CCCCC5)[C@H]4CC[C@]3(C2)[C@@H]1O | Ratio IC50 (Homo sapiens): > 605; IC50 [3]: > 100 µM |
|  |  | 19.6 | C=C1[C@@H](O)[C@@]23CC[C@H]4[C@@](C)(CCC[C@@]4(C)C(=O)O)[C@@H]2C=C[C@H]1C3 |  |
|  |  | 11.3 | C=C1[C@H]2C[C@H](O)[C@H]3[C@]4(C)CCC[C@@](C)(NC(=O)NC(C)(C)C)[C@H]4CC[C@]3(C2)[C@@H]1O |  |
| > 1 | 0.0094 | 24.4 | C=C1[C@H]2C[C@H](O)[C@H]3[C@]4(C)CCC[C@@](C)(NC(=O)Nc5ccccc5)[C@H]4CC[C@]3(C2)[C@@H]1O | Ratio IC50 (Homo sapiens): > 10600; IC50 [3]: > 1000 µM |
|  |  | 5.39 | C=C1[C@H]2C[C@H](O)[C@H]3[C@]4(C)CCC[C@@](C)(NC(=O)Nc5nccs5)[C@H]4CC[C@]3(C2)[C@@H]1O |  |
|  |  | 16.5 | C=C1[C@H]2C[C@H](O)[C@H]3[C@]4(C)CCC[C@@](C)(C(=O)O)[C@H]4CC[C@]3(C2)[C@@H]1O |  |
|  |  | 18.2 | C=C1C[C@@]23CC[C@H]4[C@@](C)(CCC[C@@]4(C)NC(=O)Nc4nccs4)[C@@H]2CC[C@H]1C3 |  |
|  |  | 11.6 | C[C@H]1[C@H]2C[C@H](O)[C@H]3[C@]4(C)CCC[C@@](C)(C(=O)O)[C@H]4CC[C@]3(C2)[C@@H]1O |  |
|  |  | 16.1 | C=C1[C@H]2C[C@H](O)[C@H]3[C@]4(C)CCC[C@@](C)(NC(=O)N(C)OC)[C@H]4CC[C@]3(C2)[C@@H]1O |  |
|  |  | 32.7 | C=C1[C@H]2C[C@H](OC(=O)c3ccc(Br)cc3)[C@H]3[C@]4(C)CCC[C@@](C)(C(=O)O)[C@H]4CC[C@]3(C2)[C@@H]1O |  |
|  |  | 35.2 | C=C1[C@H]2C[C@H](OC(=O)N3CCOCC3)[C@H]3[C@]4(C)CCC[C@@](C)(C(=O)O)[C@H]4CC[C@]3(C2)[C@@H]1O |  |
| > 1 | 0.331 | 25.9 | C=C1C[C@@]23CC[C@H]4[C@@](C)(CCC[C@@]4(C)NC(=O)Nc4ccc(F)cc4)[C@@H]2CC[C@H]1C3 | Ratio IC50 (Homo sapiens): > 302; IC50 [3]: > 100 µM |
|  |  | 12.7 | C=C1[C@H]2C[C@H](O)[C@H]3[C@]4(C)CCC[C@@](C)(NC(=O)N5CCNCC5)[C@H]4CC[C@]3(C2)[C@@H]1O |  |
|  |  | 21.3 | C=C1[C@H]2C[C@H](OC(=O)c3ccccc3)[C@H]3[C@]4(C)CCC[C@@](C)(C(=O)O)[C@H]4CC[C@]3(C2)[C@@H]1O |  |

| IC50 [1] [µM] | IC50 [2] [µM] | inhibition [4] [%] | SMILES | other results |
| --- | --- | --- | --- | --- |
|  |  | 11.6 | C=C1[C@H]2C[C@H](OC(=O)Nc3nccs3)[C@H]3[C@]4(C)CCC[C@@](C)(C(=O)O)[C@H]4CC[C@]3(C2)[C@@H]1O |  |
|  |  | 19.6 | C[C@@]12CCC[C@@](C)(C(=O)O)[C@H]1CC[C@]13CC(=O)[C@@H](CC[C@H]12)C3 |  |
|  |  | 27.3 | C=C1[C@H]2C[C@H](O)[C@H]3[C@]4(C)CCC[C@@](C)(CO)[C@H]4CC[C@]3(C2)[C@@H]1O |  |
| 3.22 | 1.24 |  | C[C@@]12CCC[C@@](C)(C(=O)O)[C@H]1CC[C@@]13C[C@H](CC[C@H]12)[C@@](O)(CO)C3 | Ratio IC50 (Mus musculus): > 311; IC50 [5]: > 1000 µM; Ratio IC50 (Homo sapiens): > 809; IC50 [3]: > 1000 µM |
| 0.259 | > 1 | 55.5 | C=C1[C@H]2CC[C@H]3[C@]4(C)CCC[C@@](C)(C(=O)O)[C@H]4CC[C@]3(C2)[C@H]1O | Ratio IC50 (Mus musculus): > 387; IC50 [5]: > 100 µM |
|  |  | 34 | C=C1[C@H]2C[C@H](OC(=O)c3ccc(N(C)C)cc3)[C@H]3[C@]4(C)CCC[C@@](C)(C(=O)O)[C@H]4CC[C@]3(C2)[C@@H]1O |  |
|  |  | 96.7 | CC1(C)[C@@H](O)CC[C@]2(C)[C@H]3C(=O)C=C4[C@@H]5C[C@@](C)(C(=O)O)CC[C@]5(C)CC[C@@]4(C)[C@]3(C)CC[C@@H]12 |  |
| > 1 | 0.266 | 52.2 | C=C1[C@H]2C[C@H](O)[C@H]3[C@]4(C)CCC[C@@](C)(NC(=O)Nc5cccc6ccccc56)[C@H]4CC[C@]3(C2)[C@@H]1O | Ratio IC50 (Homo sapiens): 6.2; IC50 [3]: 1.6 µM |
|  |  | 3.69 | C=C1[C@H]2C[C@H](O)[C@H]3[C@]4(C)CCC[C@@](C)(NC(=O)Nc5ccc(C(F)(F)F)cc5)[C@H]4CC[C@]3(C2)[C@@H]1O |  |
|  |  | 37.7 | C=C1C[C@@]23CC[C@@H]4[C@](C)(CF)CCC[C@@]4(C)[C@@H]2CC[C@H]1C3 |  |
|  |  | 56 | C=C1[C@H]2CC[C@H]3[C@]4(C)CCC[C@@](C)(C(=O)O)[C@H]4CC[C@]3(C2)[C@@H]1F |  |
|  |  | 19.4 | C=C1[C@H]2C[C@H](O)[C@H]3[C@]4(C)CCC[C@@](C)(NC(=O)NC)[C@H]4CC[C@]3(C2)[C@@H]1O |  |
| > 1 | 0.404 | 20.8 | C=C1[C@H]2C[C@H](O)[C@H]3[C@]4(C)CCC[C@@](C)(NC(=O)NC56CC7CC(CC(C7)C5)C6)[C@H]4CC[C@]3(C2)[C@@H]1O | Ratio IC50 (Homo sapiens): 1.7; IC50 [3]: 0.7 µM |
| > 1 | 0.771 | 11.1 | C=C1[C@H]2C[C@H](OC(=S)SC)[C@H]3[C@]4(C)CCC[C@@](C)(C(=O)O)[C@H]4CC[C@]3(C2)[C@@H]1O | Ratio IC50 (Homo sapiens): > 130; IC50 [3]: > 100 µM |
|  |  | 25.1 | C=C1[C@H]2C[C@H](O)[C@H]3[C@]4(C)CCC[C@@](C)(C(=O)OC)[C@H]4CC[C@]3(C2)[C@@H]1O |  |
|  |  | 9.21 | C=C1[C@H]2C[C@H](O)[C@H]3[C@]4(C)CCC[C@@](C)(NC(=O)N5CCCC5)[C@H]4CC[C@]3(C2)[C@@H]1O |  |
| 2.81 | 0.91 |  | C[C@@]1(CO)CCC[C@]2(C)[C@@H]1CC[C@@]13C[C@H](CC[C@H]12)[C@@](O)(CO)C3 | Ratio IC50 (Mus musculus): > 357; IC50 [5]: > 1000 µM; Ratio IC50 (Homo sapiens): > 1100; IC50 [3]: > 1000 µM |
| > 1 | 0.116 | 12.4 | C=C1[C@H]2C[C@H](OC(C)=O)[C@H]3[C@]4(C)CCC[C@@](C)(C(=O)O)[C@H]4CC[C@]3(C2)[C@@H]1O | Ratio IC50 (Homo sapiens): 1970; IC50 [3]: 229 µM |
|  |  | 21.4 | C=C1[C@H]2C[C@H](O)[C@H]3[C@]4(C)CCC[C@@](C)(NC(=O)N5CCOCC5)[C@H]4CC[C@]3(C2)[C@@H]1O |  |
| 0.357 |  | 82.4 | C=C1C[C@@]23CC[C@H]4[C@@](C)(CCC[C@@]4(C)C(=O)O)[C@@H]2CC[C@@H]1C3 [KAURENOIC ACID] | Ratio IC50 (Mus musculus): 1400; IC50 [5]: 500 µM |
